ChEMBL document CHEMBL1126033, “C-terminal modifications of nonpeptide renin inhibitors: improved oral bioavailability via modification of physicochemical properties” (J Med Chem, 1992)

Key:
[1] = Bioavailability in ferret; conditions: in vivo
[2] = Partition coefficient (logD7.4); conditions: octanol/water, pH 7.4
[3] = Partition coefficient (logD6.5); conditions: octanol/water, pH 6.5
[4] = Average peak plasma drug concentration after id dose of 10 mg/kg in ferrets(Plasma samples collected from arterial blood).; conditions: ferret
Renin [5] = biological target: T1, Renin (Homo sapiens, UniProt P00797); assay type: cell-free, Plasma
T1 sequence (P00797 whole entry): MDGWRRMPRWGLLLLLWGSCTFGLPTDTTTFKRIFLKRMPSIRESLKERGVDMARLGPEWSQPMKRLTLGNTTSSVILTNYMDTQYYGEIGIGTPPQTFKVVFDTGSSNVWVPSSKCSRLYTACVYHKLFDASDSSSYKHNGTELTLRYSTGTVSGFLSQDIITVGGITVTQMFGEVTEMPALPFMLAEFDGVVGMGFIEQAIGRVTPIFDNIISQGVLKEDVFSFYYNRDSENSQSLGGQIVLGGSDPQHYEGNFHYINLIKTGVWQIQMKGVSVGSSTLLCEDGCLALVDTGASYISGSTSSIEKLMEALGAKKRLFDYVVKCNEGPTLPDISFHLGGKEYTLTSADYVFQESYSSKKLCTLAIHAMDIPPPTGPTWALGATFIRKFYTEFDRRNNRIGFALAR

[6] = (§1) Average peak plasma drug concentration after id dose of 10 mg/kg in ferrets(Plasma samples collected from portal blood).; assay type: ADME, organism-based, Mustela putorius furo; design: dose 10 mg/kg, route intraduodenal; conditions: ferret, read-out: Average peak Concn
Procedure, shortened: (§2)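 Fasted male Fitch ferrets (0.4–1.2 kg) under Inactin anesthesia (100–120 mg/kg ip), catheterized in carotid artery, jugular vein, portal vein and trachea. Single 10 mg/kg intraduodenal dose of HCl salt solution. 6 portal and 7 arterial samples taken over 180 min. Plasma drug measured by renin-inhibition bioassay with serial dilution and acetonitrile precipitation. AUC by trapezoidal integration; peak is the mean of each animal's maximum.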

Mustela putorius furo [7] = assay: Average area under curve value dosed at 0.3 mg/kg, iv in ferrets.; conditions: ferret, in vivo
Mustela putorius furo [8] = assay: (§3) Average area under curve value dosed at 10 mg/kg, id in ferrets.; conditions: ferret, in vivo, other
[9] = Average peak plasma drug concentration after iv dose of 0.3 mg/kg in ferrets.; conditions: ferret
[10] = Bioavailability in monkey (i.d. dosing); assay type: ADME, organism-based; conditions: in vivo
Procedure, shortened: (§4)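 Male cynomolgus monkeys (3–5 kg) salt-depleted with furosemide 5 mg/kg po on days 7 and 1 plus a low-salt diet. Fasted, pentobarbital anesthesia. Intraduodenal dose of 10 mg/kg as HCl salt solution. Portal and systemic plasma drug levels measured by bioassay. Bioavailability = dose-normalized AUCid/AUCiv ×100 (trapezoidal integration; iv fit biexponential), mean ± SEM.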

Mustela putorius furo [11] = assay: as §3; assay type: ADME, organism-based; design: dose 10 mg/kg, route intraduodenal; conditions: ferret, in vivo, other; procedure, shortened: as §2
[12] = biological target: T2, Gastricsin (Homo sapiens) (UniProt P20142); assay: Inhibitory activity against human Gastricsin at a concentration of 1 x 10e-5 M
T2 sequence (whole entry): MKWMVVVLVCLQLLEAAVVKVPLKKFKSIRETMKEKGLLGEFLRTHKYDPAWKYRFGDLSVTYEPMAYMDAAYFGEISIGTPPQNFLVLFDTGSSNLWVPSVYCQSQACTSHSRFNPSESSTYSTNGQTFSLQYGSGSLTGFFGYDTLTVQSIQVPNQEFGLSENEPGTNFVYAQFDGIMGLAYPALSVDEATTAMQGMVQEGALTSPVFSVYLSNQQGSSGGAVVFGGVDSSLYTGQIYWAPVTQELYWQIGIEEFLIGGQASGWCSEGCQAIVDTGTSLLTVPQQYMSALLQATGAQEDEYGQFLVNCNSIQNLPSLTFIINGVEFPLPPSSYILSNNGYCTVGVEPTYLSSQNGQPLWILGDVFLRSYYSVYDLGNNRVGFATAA

Pepsin A (Sus scrofa) = Pepsin A (Sus scrofa) (UniProt P00791); assay: Inhibitory activity against porcine pepsin at a concentration of 1 x 10e-5 M
[13] = biological target: Cathepsin D (Homo sapiens) (UniProt P07339); assay: Inhibitory activity against human cathepsin D at a concentration of 1 x 10e-5 M
Procedure, shortened: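 Human spleen cathepsin D, purified by hemoglobin affinity chromatography and assayed with hemoglobin substrate.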

Renin [14] = biological target: T1, Renin; assay: In vitro activity against human renin (pH 6.0)
[15] = biological target: T3, Cathepsin G (Homo sapiens) (UniProt P08311); assay: Inhibitory activity against human cathepsin G at a concentration of 1 x 10e-5 M
T3 sequence (whole entry): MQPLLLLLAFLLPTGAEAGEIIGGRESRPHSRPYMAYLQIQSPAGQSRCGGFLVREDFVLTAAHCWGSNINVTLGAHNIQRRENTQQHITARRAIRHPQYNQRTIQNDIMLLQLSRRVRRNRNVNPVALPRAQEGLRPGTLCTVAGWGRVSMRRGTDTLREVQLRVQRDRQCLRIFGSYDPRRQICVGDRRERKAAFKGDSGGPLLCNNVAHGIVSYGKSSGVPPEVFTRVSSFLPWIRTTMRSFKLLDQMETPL
Procedure, shortened: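 Human leukocyte cathepsin G, assayed with N-succinyl-Ala-Ala-Pro-Phe-4-nitroanilide substrate.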

Cathepsin D (Bos taurus) = biological target: T4, Cathepsin D (Bos taurus) (UniProt P80209); assay: Inhibitory activity against bovine cathepsin D at a concentration of 1 x 10e-5 M
T4 sequence (whole entry): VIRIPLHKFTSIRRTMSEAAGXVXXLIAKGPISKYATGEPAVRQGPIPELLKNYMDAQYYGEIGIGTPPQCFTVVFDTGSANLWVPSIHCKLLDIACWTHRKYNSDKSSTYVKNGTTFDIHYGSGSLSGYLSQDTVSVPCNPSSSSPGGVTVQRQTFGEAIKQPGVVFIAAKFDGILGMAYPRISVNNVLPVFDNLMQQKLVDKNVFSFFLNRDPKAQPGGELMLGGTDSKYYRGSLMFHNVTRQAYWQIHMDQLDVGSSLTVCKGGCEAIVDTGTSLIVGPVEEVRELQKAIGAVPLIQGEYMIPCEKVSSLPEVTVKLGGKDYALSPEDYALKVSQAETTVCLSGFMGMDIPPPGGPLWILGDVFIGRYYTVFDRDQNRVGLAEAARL

[16] = as §1; conditions: ferret
[17] = Inhibitory activity against monkey plasma at pH 7.4; conditions: Cercopithecidae
[18] = Bioavailability in monkey (dose 10 mg/kg i.d.); assay type: ADME, organism-based; conditions: primates, in vivo; procedure, shortened: as §4

Cathepsin D (Homo sapiens), sequence (P07339 65-162 limits assumed): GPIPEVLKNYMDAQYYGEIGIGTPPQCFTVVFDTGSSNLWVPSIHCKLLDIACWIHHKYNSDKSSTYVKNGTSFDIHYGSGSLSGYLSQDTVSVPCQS
Cathepsin D (Homo sapiens), sequence (P07339 169-412 limits assumed): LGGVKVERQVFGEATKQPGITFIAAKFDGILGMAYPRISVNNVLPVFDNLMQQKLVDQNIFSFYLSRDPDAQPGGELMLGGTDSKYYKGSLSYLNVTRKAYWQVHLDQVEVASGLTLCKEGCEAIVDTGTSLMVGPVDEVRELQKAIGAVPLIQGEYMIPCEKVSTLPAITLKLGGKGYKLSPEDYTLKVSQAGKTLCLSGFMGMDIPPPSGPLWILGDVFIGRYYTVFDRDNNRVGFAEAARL
Pepsin A (Sus scrofa), sequence (P00791 60-385 limits assumed): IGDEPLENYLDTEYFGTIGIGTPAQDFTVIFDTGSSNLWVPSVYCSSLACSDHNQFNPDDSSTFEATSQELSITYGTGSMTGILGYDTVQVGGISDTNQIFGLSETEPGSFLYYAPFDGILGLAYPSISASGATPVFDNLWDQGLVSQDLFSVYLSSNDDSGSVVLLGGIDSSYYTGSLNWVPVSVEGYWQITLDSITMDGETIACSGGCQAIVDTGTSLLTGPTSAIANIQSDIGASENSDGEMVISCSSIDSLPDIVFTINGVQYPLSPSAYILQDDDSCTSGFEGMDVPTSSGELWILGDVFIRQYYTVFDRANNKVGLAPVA

Row | Compound | bioavailability [1] [%] | logD [2] | logD [3] | Cmax ([4]; plasma (from arterial blood)) [µg/mL] | IC50 (Renin [5]) [nM] | Average AUC (Mustela putorius furo [7]) [µg·h/mL] | Average AUC (Mustela putorius furo [8]) [µg·h/mL] | Cmax ([9]; plasma) [µg/mL] | IC50 (Renin [14]) [nM] | Cmax ([16]; plasma (from portal blood)) [µg/mL] | other results
1 | CCCC[C@H](N[C@@H](Cc1ccccc1)C(=O)N1CCC(OCOC)CC1)C(=O)N[C@@H](CC1CCCCC1)[C@@H](O)C[C@H](C(=O)NCCCN1CCOCC1)C(C)C | 34 | 4.5 | 3.9 | – | – | 0.682 | 7.7 | – | – | – | Cmax ([4]; in vivo): 3.49 µg/mL; Cmax ([16]; in vivo): 4.35 µg/mL; Cmax ([9]; in vivo): 1.31 µg/mL
2 | CCCC[C@H](N[C@@H](Cc1ccccc1)C(=O)N1CCC(OCOC)CC1)C(=O)N[C@@H](CC1CCCCC1)[C@@H](O)C[C@H](NC(=O)OCCN(C)C)C(C)C | 62 | 4.6 | 3.8 | 2.07 | 12 | 0.245 | 5.05 | 0.93 | 1.5 | 5.25 | –
3 | COc1ccc(C[C@H](NC(=O)CC(C)(C)N)C(=O)N[C@@H](Cc2cnc[nH]2)C(=O)N[C@@H](CC2CCCCC2)[C@@H](O)[C@@H](O)CC(C)C)cc1 | – | – | – | – | – | – | – | – | – | – | bioavailability ([10]; cercopithecidae): 1.7%
4 | CCCC[C@H](N[C@@H](Cc1ccccc1)C(=O)N1CCC(OCOC)CC1)C(=O)N[C@@H](CC1CCCCC1)[C@@H](O)[C@@H](O)CC(C)C | – | – | – | – | – | – | – | – | – | – | bioavailability [18]: 2.9%
5 | CCCC[C@H](O[C@@H](Cc1ccccc1)C(=O)N1CCC(OCOC)CC1)C(=O)N[C@@H](CC1CCCCC1)[C@@H](O)C[C@H](NC(=O)OCCN(C)C)C(C)C | 36 | > 4 | 3.6 | 1.19 | 8.3 | 0.232 | 2.78 | 1.01 | – | 1.54 | –
6 | CCCC[C@H](O[C@@H](Cc1ccccc1)C(=O)N1CCC(OCOC)CC1)C(=O)N[C@@H](CC1CCCCC1)[C@@H](O)[C@@H](O)CC(C)C | – | 4.8 | 4.8 | – | – | – | – | – | – | – | bioavailability [18]: 2.5%
7 | CCCC[C@H](O[C@@H](Cc1ccccc1)C(=O)N1CCC(OCOC)CC1)C(=O)N[C@@H](CC1CCCCC1)[C@@H](O)C[C@H](NC(=O)OCCN1CCOCC1)C(C)C | 70 | 3.7 | 3.6 | 2.84 | 7.5 | 0.258 | – | 0.92 | – | 5.01 | Avg AUC, (Mustela putorius furo [11]): 363 µg/min/mL

The next lines start with results.

Row | bioavailability [1] [%] | logD [2] | logD [3] | Cmax ([4]; plasma (from arterial blood)) [µg/mL] | IC50 (Renin [5]) [nM] | Average AUC (Mustela putorius furo [7]) [µg·h/mL] | Average AUC (Mustela putorius furo [8]) [µg·h/mL] | Cmax ([9]; plasma) [µg/mL] | IC50 (Renin [14]) [nM] | Cmax ([16]; plasma (from portal blood)) [µg/mL] | Compound | other results
8 | 25 | 4 | 4 | 2.79 | 3 | 0.41 | 3.38 | 3.39 | – | – | CCCC[C@H](O[C@@H](Cc1ccccc1)C(=O)N1CCC(OCOC)CC1)C(=O)N[C@@H](CC1CCCCC1)[C@@H](O)C[C@H](C(=O)NCCCn1ccnc1)C(C)C | Cmax [6]: 2.42 µg/mL
9 | 28 | 4.3 | 3.3 | 4.83 | 2.8 | 0.588 | – | 2.11 | 2.4 | 6.01 | CCCC[C@H](O[C@@H](Cc1ccccc1)C(=O)N1CCC(OCOC)CC1)C(=O)N[C@@H](CC1CCCCC1)[C@@H](O)C[C@H](C(=O)NCCCN1CCOCC1)C(C)C | bioavailability ([10]; primates): 16%; Avg AUC, (Mustela putorius furo [11]): 391 µg/min/mL; inhibition [12]: 11%; inhibition (Pepsin A (Sus scrofa)): 13%; inhibition [13]: 6%; inhibition [15]: 0%; inhibition (Cathepsin D (Bos taurus)): 3%; IC50 [17]: 1.5 nM
10 | – | 4.7 | 4.7 | – | – | – | – | – | – | – | CCCCNC(=O)[C@@H](C[C@H](O)[C@H](CC1CCCCC1)NC(=O)[C@H](CCCC)O[C@@H](Cc1ccccc1)C(=O)N1CCC(OCOC)CC1)C(C)C | bioavailability [18]: 2.5%
11 | 16 | > 4.5 | > 4.5 | 1.54 | – | 0.673 | 3.53 | 2.23 | 1.8 | 3.22 | CCCCNC(=O)[C@@H](C[C@H](O)[C@H](CC1CCCCC1)NC(=O)[C@H](CCCC)N[C@@H](Cc1ccccc1)C(=O)N1CCC(OCOC)CC1)C(C)C | –
12 | 50 | 3.1 | 2.3 | 5.05 | 5.9 | 0.573 | 9.67 | 2.99 | – | 4.99 | CCCC[C@H](O[C@@H](Cc1ccccc1)C(=O)N1CCC(OCOC)CC1)C(=O)N[C@@H](CC1CCCCC1)[C@@H](O)C[C@H](C(=O)NCCCN(C)C)C(C)C | –
13 | 45 | > 5 | > 5 | 2.77 | 3.7 | 0.472 | 7.08 | 1.32 | 1 | 4.35 | CCCC[C@H](O[C@@H](Cc1ccccc1)C(=O)N1CCC(OCOC)CC1)C(=O)N[C@@H](CC1CCCCC1)[C@@H](O)C[C@H](C(=O)NCCN1CCOCC1)C(C)C | –
